Measurements pooled from the literature.
Each line is one published result; the experiments were not run side by side.
Target: Serine/threonine-protein kinase PRP4 homolog (PRPF4B, Homo sapiens, UniProt Q13523)

Structure (SMILES)	read-out	method	concentration	remaining binding [%]
Nc1ncc2c(n1)-c1c([nH]c3ccc(C#CC4CC4)cc13)CCCC2	binding	competition with immobilised ligand	1 µM	80
CC(C)(O)c1cncc(-c2nc3ccc(F)cc3n2C2CC2)c1	cell-free assay	competition with immobilised ligand	1 µM	58
O=C(NCCCN1CCOCC1)c1ccc(Nc2nccc(-c3cc4ccccc4s3)n2)cc1	binding	competition with immobilised ligand	1 µM	6.8
FC(F)(F)c1ccc2c(c1)nc(-c1cccnc1)n2C1CC1	cell-free assay	competition with immobilised ligand	1 µM	98
N[C@H]1CCN(c2nccc(-c3cnn4ncccc34)n2)C1	binding	–	1 µM	82
FC(F)(F)Oc1cccc(-c2cnc3ccc(-c4ccncc4)nn23)c1	cell-free assay	competition with immobilised ligand	5 µM	71
O=C(NCC1CCOCC1)c1n[nH]cc1NC(=O)c1c(F)cccc1F	binding	competition with immobilised ligand	1 µM	100
CN(C)c1ncc(F)c(-c2cnn3ncccc23)n1	binding	–	1 µM	100
COc1cnc(Nc2cccc(S(N)(=O)=O)c2)nc1N1CCN(c2ccccc2)CC1	binding	competition with immobilised ligand	1 µM	90
C[C@@H]1CN(c2cc(-c3nn(C)c4ccc(OC5(C)CC5)cc34)ncn2)C[C@H](C)O1	cell-free assay	competition with immobilised ligand	1 µM	100
c1cncc(-c2cccc(Nc3nccc(NC4CCCCC4)n3)c2)c1	binding	competition with immobilised ligand	10 µM	100
Cc1noc([C@H]2C[C@@H](c3ccc(C(F)(F)F)cc3)CN(C(=O)N3CCS(=O)(=O)C3)C2)n1	cell-free assay	competition with immobilised ligand	1 µM	72
c1cnn2ncc(-c3ccnc(N4CCC45COC5)n3)c2c1	binding	–	1 µM	84
C[C@@H]1CN(c2cc(-c3n[nH]c4ccc(OC5(C)CC5)cc34)ncn2)C[C@H](C)O1	cell-free assay	competition with immobilised ligand	0.1 µM	83
O=C(c1ccc(Nc2ncc(Cl)c(-c3cc4ccccc4s3)n2)cc1)N1CCC(N2CCCC2)CC1	binding	competition with immobilised ligand	1 µM	3.7
CC1CCCN1c1nccc(-c2cnn3ncccc23)n1 (stereo not shown)	binding	–	1 µM	100
COc1cnc(Nc2cccc(S(N)(=O)=O)c2)nc1N1CCN(c2ccccc2)C(=O)C1	binding	competition with immobilised ligand	1 µM	100
O=C(c1ccc(Nc2nccc(-c3cc4ccccc4s3)n2)cc1)N1CCC(N2CCCC2)CC1	binding	competition with immobilised ligand	1 µM	6.3
COc1ccnn2ncc(-c3ccnc(N(C)C)n3)c12	binding	–	1 µM	69
C[C@@H](c1ccc(-n2cnc3c(N)ncnc32)cc1)N1CCc2nn(C)c(Cc3ccccc3)c2C1=O	binding	competition with immobilised ligand	0.1 µM	100
C[C@@H]1CCN(c2nccc(-c3cnn4ncccc34)n2)C1	binding	–	1 µM	64
CC(=O)N1CCC(c2ccc(C(=O)NC(=N)N)cc2C(F)(F)F)CC1	cell-free assay	competition with immobilised ligand	1 µM	78
